pIC50: −log10 of the molar value.
Experiments:
[1] = molecular target: cGMP-dependent protein kinase 1 (Homo sapiens) (UniProt Q13976); assay: Inhibition of wild-type human partial length PRKG1 (L339 to F686 residues) expressed in Escherichia coli BL21 assessed as residual activity at 1000 nM after 30 mins by Kinomescan method relative to control
[2] = molecular target: Ribosomal protein S6 kinase alpha-4 (Homo sapiens) (UniProt O75676); assay: Inhibition of wild-type human partial length C-terminal RPS6KA4 kinase domain 2 (M375 to T705 residues) expressed in HEK293 cells assessed as residual activity at 1000 nM after 30 mins by Kinomescan method relative to control; assay type: cell-based
[3] = molecular target: Dual serine/threonine and tyrosine protein kinase (Homo sapiens) (UniProt Q6XUX3); assay: Inhibition of wild-type human full length RIPK5 (M1 to T929 residues) expressed in HEK293 cells assessed as residual activity at 1000 nM after 30 mins by Kinomescan method relative to control; assay type: cell-based
Dual serine/threonine and tyrosine protein kinase (Homo sapiens), sequence (Q6XUX3 whole entry, the tested form may be a part): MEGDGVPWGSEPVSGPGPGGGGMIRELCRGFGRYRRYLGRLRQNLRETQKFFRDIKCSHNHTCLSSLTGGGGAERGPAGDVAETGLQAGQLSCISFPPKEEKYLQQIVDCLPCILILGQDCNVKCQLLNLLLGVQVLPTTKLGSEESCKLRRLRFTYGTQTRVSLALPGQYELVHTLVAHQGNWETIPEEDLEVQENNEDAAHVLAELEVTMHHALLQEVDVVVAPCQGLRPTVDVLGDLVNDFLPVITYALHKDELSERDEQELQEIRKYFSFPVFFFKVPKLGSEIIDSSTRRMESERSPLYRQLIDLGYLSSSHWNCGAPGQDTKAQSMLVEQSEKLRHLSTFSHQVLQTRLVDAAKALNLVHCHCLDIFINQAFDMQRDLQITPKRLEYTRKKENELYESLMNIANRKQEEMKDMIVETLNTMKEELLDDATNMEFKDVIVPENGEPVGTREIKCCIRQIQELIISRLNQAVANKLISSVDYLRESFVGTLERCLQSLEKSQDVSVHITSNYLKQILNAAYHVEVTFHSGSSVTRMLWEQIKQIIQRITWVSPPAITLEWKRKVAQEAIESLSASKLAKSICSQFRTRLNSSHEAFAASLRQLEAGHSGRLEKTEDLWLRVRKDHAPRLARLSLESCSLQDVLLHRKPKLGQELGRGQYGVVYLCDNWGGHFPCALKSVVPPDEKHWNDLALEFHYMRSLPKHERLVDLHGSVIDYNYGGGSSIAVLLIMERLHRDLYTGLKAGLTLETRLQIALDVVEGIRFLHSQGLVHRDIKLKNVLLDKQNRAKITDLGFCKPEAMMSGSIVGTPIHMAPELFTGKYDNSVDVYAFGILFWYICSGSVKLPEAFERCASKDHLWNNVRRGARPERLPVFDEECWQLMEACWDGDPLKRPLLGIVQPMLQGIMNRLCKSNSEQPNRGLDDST

[4] = molecular target: Proto-oncogene tyrosine-protein kinase ROS (Homo sapiens) (UniProt P08922); assay: Inhibition of wild-type human partial length ROS1 (A1921 to N2240 residues) expressed in Escherichia coli BL21 assessed as residual activity at 1000 nM after 30 mins by Kinomescan method relative to control
Proto-oncogene tyrosine-protein kinase ROS (Homo sapiens), sequence (P08922 whole entry, the tested form may be a part): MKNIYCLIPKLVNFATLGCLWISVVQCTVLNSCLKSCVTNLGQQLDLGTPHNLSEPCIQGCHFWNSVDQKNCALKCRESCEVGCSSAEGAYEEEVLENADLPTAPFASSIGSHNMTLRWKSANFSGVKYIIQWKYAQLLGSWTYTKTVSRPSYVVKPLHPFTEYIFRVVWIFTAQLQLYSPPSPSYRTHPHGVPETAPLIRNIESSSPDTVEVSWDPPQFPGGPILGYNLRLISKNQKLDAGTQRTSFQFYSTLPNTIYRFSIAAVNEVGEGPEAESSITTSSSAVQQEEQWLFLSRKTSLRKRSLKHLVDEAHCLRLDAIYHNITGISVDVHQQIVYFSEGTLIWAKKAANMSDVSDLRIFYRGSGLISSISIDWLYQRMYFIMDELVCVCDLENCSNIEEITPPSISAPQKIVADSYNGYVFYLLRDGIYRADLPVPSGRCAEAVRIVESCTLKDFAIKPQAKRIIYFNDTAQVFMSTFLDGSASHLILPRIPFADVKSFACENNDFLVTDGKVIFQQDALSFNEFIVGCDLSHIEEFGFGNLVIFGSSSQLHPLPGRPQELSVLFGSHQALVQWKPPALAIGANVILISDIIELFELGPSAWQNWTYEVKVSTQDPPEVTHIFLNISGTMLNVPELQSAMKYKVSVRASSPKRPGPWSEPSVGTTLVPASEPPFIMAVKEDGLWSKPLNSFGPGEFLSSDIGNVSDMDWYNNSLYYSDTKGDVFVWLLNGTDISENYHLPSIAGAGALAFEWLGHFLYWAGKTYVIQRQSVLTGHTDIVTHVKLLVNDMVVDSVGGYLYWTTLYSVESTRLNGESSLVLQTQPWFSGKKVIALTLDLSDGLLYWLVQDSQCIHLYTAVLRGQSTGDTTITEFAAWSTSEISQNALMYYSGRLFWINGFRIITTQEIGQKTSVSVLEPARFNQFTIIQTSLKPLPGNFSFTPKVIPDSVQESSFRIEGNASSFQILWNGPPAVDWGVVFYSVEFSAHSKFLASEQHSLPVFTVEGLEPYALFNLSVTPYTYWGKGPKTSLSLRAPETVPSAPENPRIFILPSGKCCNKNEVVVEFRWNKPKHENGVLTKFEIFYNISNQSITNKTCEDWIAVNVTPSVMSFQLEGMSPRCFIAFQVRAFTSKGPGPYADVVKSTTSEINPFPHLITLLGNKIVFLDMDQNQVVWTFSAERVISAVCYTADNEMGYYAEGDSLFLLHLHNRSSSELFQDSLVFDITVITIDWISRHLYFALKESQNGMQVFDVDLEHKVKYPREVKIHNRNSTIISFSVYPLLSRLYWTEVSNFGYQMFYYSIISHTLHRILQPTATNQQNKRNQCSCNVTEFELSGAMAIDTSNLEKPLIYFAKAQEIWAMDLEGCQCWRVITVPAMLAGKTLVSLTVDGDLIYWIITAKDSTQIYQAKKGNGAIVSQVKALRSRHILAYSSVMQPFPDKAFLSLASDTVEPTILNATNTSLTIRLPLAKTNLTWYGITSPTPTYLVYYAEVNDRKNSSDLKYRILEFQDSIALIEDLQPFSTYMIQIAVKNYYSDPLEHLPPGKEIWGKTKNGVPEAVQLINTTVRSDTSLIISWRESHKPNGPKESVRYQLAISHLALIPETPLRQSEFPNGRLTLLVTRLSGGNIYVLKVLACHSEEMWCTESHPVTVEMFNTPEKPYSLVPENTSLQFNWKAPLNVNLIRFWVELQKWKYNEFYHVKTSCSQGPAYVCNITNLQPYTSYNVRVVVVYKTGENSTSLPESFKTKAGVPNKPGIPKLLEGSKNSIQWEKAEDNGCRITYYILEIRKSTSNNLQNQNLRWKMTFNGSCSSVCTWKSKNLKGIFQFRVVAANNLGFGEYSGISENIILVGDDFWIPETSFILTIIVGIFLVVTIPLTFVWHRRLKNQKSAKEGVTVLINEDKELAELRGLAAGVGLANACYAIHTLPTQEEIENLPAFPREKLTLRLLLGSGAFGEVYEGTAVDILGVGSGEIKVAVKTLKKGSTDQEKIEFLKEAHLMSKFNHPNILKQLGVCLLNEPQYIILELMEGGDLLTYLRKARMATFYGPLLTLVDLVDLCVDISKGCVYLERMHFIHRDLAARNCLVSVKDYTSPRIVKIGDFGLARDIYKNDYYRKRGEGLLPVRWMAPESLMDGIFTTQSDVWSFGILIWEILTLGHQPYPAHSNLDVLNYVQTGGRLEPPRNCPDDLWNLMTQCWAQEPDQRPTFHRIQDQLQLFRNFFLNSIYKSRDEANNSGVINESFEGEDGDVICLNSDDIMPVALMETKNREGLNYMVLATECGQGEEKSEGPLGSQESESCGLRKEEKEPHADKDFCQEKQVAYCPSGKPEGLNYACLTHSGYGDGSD

[5] = tested on: Tyrosine-protein kinase ABL1 (Homo sapiens), P00519 [Q252H]; assay: Inhibition of human non-phosphorylated ABL1 Q252H mutant (S229 to K512 residues) expressed in HEK293 cells assessed as residual activity at 1000 nM after 30 mins by Kinomescan method relative to control; assay type: cell-based
In short: (§1)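 KINOMEscan binding panel of 456 kinases, with the test compound at a single concentration of 1 µM. Read-out is Percent Control.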

[6] = molecular target: Cyclin-dependent kinase-like 1 (Homo sapiens) (UniProt Q00532); assay: Inhibition of wild-type human full length CDKL1 (M1 to I358 residues) expressed in HEK293 cells assessed as residual activity at 1000 nM after 30 mins by Kinomescan method relative to control; assay type: cell-based
In short: (§2)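 Single-point screen at a fixed 1 µM, run within a 456-kinase DiscoveRx KINOMEscan panel. Each kinase's read-out is Percent Control, i.e. signal relative to a control without compound. Hits were scored by a Percent Control < 35 cut-off, and an S(35) selectivity score was calculated across the non-mutant kinases.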

[7] = molecular target: Cyclin-dependent kinase 11A (Homo sapiens) (UniProt Q9UQ88); assay: Inhibition of wild-type human partial length CDC2L2 (D391 to K730 residues) expressed in Escherichia coli BL21 assessed as residual activity at 1000 nM after 30 mins by Kinomescan method relative to control
[8] = molecular target: Tyrosine-protein kinase Srms (Homo sapiens) (UniProt Q9H3Y6); assay: Inhibition of wild-type human partial length SRMS (L208 to P488 residues) expressed in HEK293 cells assessed as residual activity at 1000 nM after 30 mins by Kinomescan method relative to control; assay type: cell-based
[9] = molecular target: Mitogen-activated protein kinase kinase kinase kinase 3 (Homo sapiens) (UniProt Q8IVH8); assay: Inhibition of wild-type human partial length MAP4K3 (M1 to D301 residues) expressed in Escherichia coli BL21 assessed as residual activity at 1000 nM after 30 mins by Kinomescan method relative to control
[10] = molecular target: LIM domain kinase 1 (Homo sapiens) (UniProt P53667); assay: Inhibition of wild-type human full length LIMK1 (M1 to D647 residues) expressed in Escherichia coli BL21 assessed as residual activity at 1000 nM after 30 mins by Kinomescan method relative to control
In short: (§3)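 Single-concentration screen at 1 µM across a 456-kinase KINOMEscan panel. The read-out is Percent Control for each kinase.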

[11] = molecular target: Serine/threonine-protein kinase 4 (Homo sapiens) (UniProt Q13043); assay: Inhibition of wild-type human full length MST1 (M1 to F487 residues) expressed in Escherichia coli BL21 assessed as residual activity at 1000 nM after 30 mins by Kinomescan method relative to control; in short: as §3
[12] = molecular target: Serine/threonine-protein kinase WNK2 (Homo sapiens) (UniProt Q9Y3S1); assay: Inhibition of wild-type human partial length WNK2 (V47 to D482 residues) expressed in HEK293 cells assessed as residual activity at 1000 nM after 30 mins by Kinomescan method relative to control; assay type: cell-based
[13] = molecular target: Serine/threonine-protein kinase 26 (Homo sapiens) (UniProt Q9P289); assay: Inhibition of wild-type human full length MST4 (M1 to P416 residues) expressed in HEK293 cells assessed as residual activity at 1000 nM after 30 mins by Kinomescan method relative to control; assay type: cell-based; in short: as §3
[14] = molecular target: Casein kinase I isoform gamma-1 (Homo sapiens) (UniProt Q9HCP0); assay: Inhibition of wild-type human partial length CSNK1G1 (T15 to S353 residues) expressed in Escherichia coli BL21 assessed as residual activity at 1000 nM after 30 mins by Kinomescan method relative to control
[15] = molecular target: Cyclin-dependent kinase 14 (Homo sapiens) (UniProt O94921); assay: Inhibition of wild-type human full length PFTK1 (M1 to H451 residues) expressed in Escherichia coli BL21 assessed as residual activity at 1000 nM after 30 mins by Kinomescan method relative to control; in short: as §3
[16] = tested on: Epidermal growth factor receptor (Homo sapiens), P00533 [L858R]; assay: Inhibition of human partial length EGFR L858R mutant (R669 to V1011 residues) expressed in Escherichia coli BL21 assessed as residual activity at 1000 nM after 30 mins by Kinomescan method relative to control; in short: as §1
[17] = molecular target: Ephrin type-A receptor 4 (Homo sapiens) (UniProt P54764); assay: Inhibition of wild-type human partial length EPHA4 (T601 to R897 residues) expressed in Escherichia coli BL21 assessed as residual activity at 1000 nM after 30 mins by Kinomescan method relative to control
Ephrin type-A receptor 4 (Homo sapiens), sequence (P54764 whole entry, the tested form may be a part): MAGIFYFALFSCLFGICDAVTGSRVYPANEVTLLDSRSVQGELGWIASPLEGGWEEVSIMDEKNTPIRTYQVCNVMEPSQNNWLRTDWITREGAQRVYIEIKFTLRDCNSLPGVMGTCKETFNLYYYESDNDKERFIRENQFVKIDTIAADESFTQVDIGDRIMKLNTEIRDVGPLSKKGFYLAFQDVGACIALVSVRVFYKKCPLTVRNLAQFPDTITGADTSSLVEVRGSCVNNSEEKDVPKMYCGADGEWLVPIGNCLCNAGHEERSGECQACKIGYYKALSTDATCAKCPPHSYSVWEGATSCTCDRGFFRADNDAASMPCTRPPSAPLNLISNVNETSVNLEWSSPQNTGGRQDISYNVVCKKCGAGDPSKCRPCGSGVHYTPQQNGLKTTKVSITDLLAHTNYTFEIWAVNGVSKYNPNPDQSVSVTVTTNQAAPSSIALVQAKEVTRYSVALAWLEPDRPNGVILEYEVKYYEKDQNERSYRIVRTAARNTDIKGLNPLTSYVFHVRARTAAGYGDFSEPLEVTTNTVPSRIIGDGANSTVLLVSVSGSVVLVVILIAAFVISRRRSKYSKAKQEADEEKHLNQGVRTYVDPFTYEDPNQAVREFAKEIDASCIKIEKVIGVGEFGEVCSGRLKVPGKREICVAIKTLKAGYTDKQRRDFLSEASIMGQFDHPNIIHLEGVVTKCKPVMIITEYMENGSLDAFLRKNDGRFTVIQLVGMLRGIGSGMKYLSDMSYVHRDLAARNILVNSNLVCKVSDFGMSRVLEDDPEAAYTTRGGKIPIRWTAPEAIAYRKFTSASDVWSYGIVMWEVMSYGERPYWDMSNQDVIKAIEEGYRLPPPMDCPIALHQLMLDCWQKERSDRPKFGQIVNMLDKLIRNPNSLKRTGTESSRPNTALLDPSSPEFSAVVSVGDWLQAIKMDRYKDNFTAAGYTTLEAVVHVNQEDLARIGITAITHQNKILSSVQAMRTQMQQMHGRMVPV

[18] = tested on: Mast/stem cell growth factor receptor Kit (Homo sapiens), P10721 [L576P]; assay: Inhibition of human partial length KIT L576P mutant (Y545 to D952 residues) expressed in Escherichia coli BL21 assessed as residual activity at 1000 nM after 30 mins by Kinomescan method relative to control; in short: as §1
[19] = molecular target: Serine/threonine-protein kinase N1 (Homo sapiens) (UniProt Q16512); assay: Inhibition of wild-type human partial length PKN1 (E598 to C948 residues) expressed in Escherichia coli BL21 assessed as residual activity at 1000 nM after 30 mins by Kinomescan method relative to control
[20] = molecular target: Tyrosine-protein kinase Fyn (Homo sapiens) (UniProt P06241); assay: Inhibition of wild-type human partial length FYN (T243 to L534 residues) expressed in Escherichia coli BL21 assessed as residual activity at 1000 nM after 30 mins by Kinomescan method relative to control
Tyrosine-protein kinase Fyn (Homo sapiens), sequence (P06241 2-537 limits assumed): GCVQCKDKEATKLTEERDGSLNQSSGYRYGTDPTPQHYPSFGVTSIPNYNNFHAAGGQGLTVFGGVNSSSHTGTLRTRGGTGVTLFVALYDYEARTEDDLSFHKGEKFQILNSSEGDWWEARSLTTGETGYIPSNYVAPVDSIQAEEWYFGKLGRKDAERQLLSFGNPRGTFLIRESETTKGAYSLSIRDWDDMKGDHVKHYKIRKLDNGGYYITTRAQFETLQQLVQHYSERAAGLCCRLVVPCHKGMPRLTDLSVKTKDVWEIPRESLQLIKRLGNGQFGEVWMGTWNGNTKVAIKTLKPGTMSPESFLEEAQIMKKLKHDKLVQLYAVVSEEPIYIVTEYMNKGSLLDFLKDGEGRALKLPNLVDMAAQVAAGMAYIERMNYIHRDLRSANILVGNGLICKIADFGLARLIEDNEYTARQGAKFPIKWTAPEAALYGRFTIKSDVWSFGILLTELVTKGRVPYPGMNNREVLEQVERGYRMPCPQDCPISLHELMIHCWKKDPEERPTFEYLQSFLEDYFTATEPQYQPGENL

SW780 = assay: Antiproliferative activity against human FGFR3-amplified SW780 cells after 5 days by SRB assay; conditions: SW780, 120 h
[21] = molecular target: Cyclin-dependent kinase 4 (Homo sapiens) (UniProt P11802); assay: Inhibition of wild-type human full length CDK4 (M1 to E303 residues) expressed in HEK293 cells assessed as residual activity at 1000 nM after 30 mins by Kinomescan method relative to control; assay type: cell-based; in short: as §2
Cyclin-dependent kinase 4 (Homo sapiens), sequence (P11802 whole entry, the tested form may be a part): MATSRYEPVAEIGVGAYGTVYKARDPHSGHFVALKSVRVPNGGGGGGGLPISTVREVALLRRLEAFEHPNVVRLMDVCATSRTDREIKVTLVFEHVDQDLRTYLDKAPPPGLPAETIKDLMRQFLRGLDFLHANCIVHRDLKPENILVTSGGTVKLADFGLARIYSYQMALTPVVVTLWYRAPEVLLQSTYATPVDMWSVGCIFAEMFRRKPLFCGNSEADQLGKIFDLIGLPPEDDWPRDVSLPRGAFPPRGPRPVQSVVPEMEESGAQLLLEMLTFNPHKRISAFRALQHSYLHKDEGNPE

Compound `COc1cc(OC)c(Cl)c(N2Cc3cnc(Nc4ccc(F)cc4)nc3N(C3CCN(C(=O)/C=C/CN(C)C)CC3)C2=O)c1Cl` has an Activity [1] of 100%, an Activity [2] of 93% and an Activity [3] of 100%. The Activity [4] was 95%, the Activity [5] was 33% and the Activity [6] was 96%. It also gave an Activity [7] of 88%, an Activity [8] of 100% and an Activity [9] of 88%. For the same compound, the Activity [10] was 100%, the Activity [11] was 81% and the Activity [12] was 96%. It also gave an Activity [13] of 69%, an Activity [14] of 82% and an Activity [15] of 92%. For the same compound, the Activity [16] was 90%, the Activity [17] was 100% and the Activity [18] was 2.6%. For the same compound, the Activity [19] was 92%, the Activity [20] was 19% and the pIC50 (SW780) was 7.79. It also gave an Activity [21] of 100%.
